Nine compounds from ChEMBL document CHEMBL2396538, “Synthesis and biological evaluation of a novel series of aryl S,N-ketene acetals as antileishmanial agents” (Bioorg Med Chem Lett, 2013) can be followed below.

Series [1] deals with Leishmania donovani. Nature of the series: Antileishmanial activity against amastigote stage of Leishmania donovani infected in golden hamster assessed as inhibition of parasite multiplication at 50 mg/kg, po administered 5 days measured on day 7 by Giemsa staining assay relative to control. The series is classed as functional. The method, boiled down: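 L. donovani-infected hamsters received 50 mg/kg orally for 5 days. Post-treatment biopsy was on day 7 after the last dose, with Giemsa-stained amastigote counts. Percent inhibition came from comparing treated animals with untreated animals and with the treated animals' initial counts.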

The test system of a further series is Syrian golden hamster. Briefly: Toxicity in golden hamster at 50 mg/kg, ip and po administered 5 days measured on day 7. Conditions: in vivo, 120 h. The arrangement: dose 50 mg/kg, route oral. It is filed as organism-based, Mesocricetus auratus.
Series [2] can be described thus: Metabolic stability in hamster liver microsomes at 25 uM by HPLC analysis in absence of NADPH and presence of CYP suicidal inhibitor 1-ABZT. Conditions: cricetinae.
Series [3] deals with Leishmania donovani. Nature of the series: Antileishmanial activity against amastigote stage of Leishmania donovani infected in golden hamster assessed as inhibition of parasite multiplication at 50 mg/kg, ip administered 5 days measured on day 7 by Giemsa staining assay relative to control. The series is classed as functional. Conditions: for inhibition in vivo at 50 mg/kg: route intraperitoneal. The method, boiled down: (§1)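 Golden hamster L. donovani model; 50 mg/kg given ip for 5 days. Biopsies were taken on day 7 after the last dose, and amastigotes were counted by Giemsa staining. Percent inhibition was derived by comparing infection intensity in treated versus untreated animals and against the initial count in treated animals.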

For series [4], the system named is Leishmania donovani. Nature of the series: Antileishmanial activity against promastigote stage of Leishmania donovani assessed as parasite growth inhibition at 25 uM after 72 hrs by luciferase reporter gene assay relative to untreated control. The series is classed as functional. As to conditions: for inhibition of growth at 25 µM: read-out: GI. The gist of the method:
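Luciferase-transfected L. donovani promastigotes (5 × 10^5/100 µL) exposed to compounds for 72 h. Suspension mixed 1:1 with Steady-Glo reagent; luminescence read as relative luminescence units. Inhibition calculated from luciferase activity of treated versus untreated parasites.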

Series [5] in a line: (§2) Selectivity index, ratio of CC50 for african green monkey vero cells to IC50 for amastigote stage of Leishmania donovani infected in mouse J774A.1 cells. The series is classed as functional. The gist of the method: (§3)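 Selectivity index calculated as CC₅₀ (Vero cells, 72 h MTT) divided by IC₅₀ against intracellular amastigotes in luciferase-reporter J-774A.1 macrophage assay.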

The nature of series [6]: Cytotoxicity against african green monkey vero cells assessed as cell viability after 72 hrs by MTT assay. The series is classed as cell-based. Conditions: chlorocebus sabaeus. The method, boiled down: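 Exponentially growing Vero monkey kidney […] incubated with compounds for 72 h; viable cells detected with MTT (Mosmann method); CC₅₀ estimated.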
A general note: Tetrazolium dyes change colour on reduction, which living cells bring about.

Series [7] has as its system Leishmania donovani. Nature of the series: Antileishmanial activity against amastigote stage of Leishmania donovani infected in mouse J774A.1 cells assessed as parasite growth inhibition after 72 hrs by luciferase reporter gene assay. The series is classed as functional, organism-based. As to conditions: J774.A1, 72 h. The method, boiled down:
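Mouse macrophage J-774A.1 cells (4 × 10^3/100 µL) were seeded, then infected with luciferase-transfected L. donovani promastigotes (4 × 10^4/100 µL), which transformed into intracellular amastigotes. Compounds at 0.62–40 µM for 72 h in CO₂ incubator. Medium replaced with PBS plus Steady-Glo; luminescence read. Growth inhibition versus untreated controls; IC₅₀ derived.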

For series [8], the system named is Leishmania donovani. Nature of the series: Antileishmanial activity against Leishmania donovani infected in hamster assessed as inhibition of parasite multiplication relative to control. The series is classed as functional. The method, boiled down: as §1
In the next series the test system is Vero. The series is described as §2. It is filed as functional. The method, boiled down:
as §3

Calls of active or inactive are those of the source. The calls are words filed in the database; no cut-off is given here.

As a reminder, the inhibition in vivo is the drop in the measured response relative to a control, in per cent. By CC50 is commonly meant the concentration that lowers cell viability or growth by half. Broadly, the IC50 is the concentration that gives 50% inhibition. What is called inhibition is how much of the control response was suppressed.

Regarding `COc1cc(/C=C/C(=O)/C=C(\Nc2ccccc2)SC)cc(OC)c1OC`, the inhibition in vivo at 50 mg/kg in the series on Leishmania donovani [1] came out at 64%; in the series with Leishmania donovani [3] it was 83%. Moreover, the Activity result with Syrian golden hamster is on record as “Non-toxic”. In addition, the Stability entry in series [2] is recorded as “Stable”. For the same compound, the inhibition of growth at 25 µM with Leishmania donovani [4] turned out to be 96.2%. Further, in series [5], the “Ratio CC50/IC50” value came to 31. Also, in series [6], the CC50 at 72 h was 64.6 µM. Further, in the series with Leishmania donovani [7], the IC50 was 2.1 µM.
Consider `COc1ccc(N/C(=C\C(=O)/C=C/c2cc(OC)c(OC)c(OC)c2)SC)cc1`, for which, in the series with Leishmania donovani [3], the inhibition in vivo at 50 mg/kg turned out to be 32%. Further, the inhibition of growth at 25 µM in the series on Leishmania donovani [4] came to 99.1%. Further, the “Ratio CC50/IC50” value in series [5] came out at 69. Moreover, the CC50 at 72 h in [6] was found to be 184 µM. Moreover, the IC50 with Leishmania donovani [7] was found to be 2.6 µM.
As for `COc1cc(/C=C/C(=O)C=C(SC)SC)cc(OC)c1OC`, the “inhibition (INH)” value in the series with Leishmania donovani [8] is 66%.
In the case of `COc1cc(/C=C/C(=O)/C=C(\Nc2ccc(F)cc2)SC)cc(OC)c1OC`, the inhibition in vivo at 50 mg/kg in the series with Leishmania donovani [3] is 72%. In addition, in the series on Leishmania donovani [4], the inhibition of growth at 25 µM was 97.9%. Also, the “Ratio CC50/IC50” value in series [5] is 36. Also, the 50% cytotoxic concentration (CC50) at 72 h in [6] came out at 43.4 µM. Besides, the IC50 in the series on Leishmania donovani [7] worked out at 1.2 µM.
`COc1cc(/C=C/C(=O)/C=C(\NCc2ccccc2)SC)cc(OC)c1OC`: the inhibition result with Leishmania donovani [3] is “inactive”. In addition, the inhibition of growth at 25 µM in the series with Leishmania donovani [4] came out at 98.6%. The “Ratio CC50/IC50” value in series [5] is reported as 36. In [6], the CC50 at 72 h stood at 71.5 µM. The IC50 in the series on Leishmania donovani [7] was 2 µM.
Consider `NC[C@@H]1O[C@H](O[C@H]2[C@@H](O)[C@H](O[C@@H]3[C@@H](O)[C@H](N)C[C@H](N)[C@H]3O[C@H]3O[C@H](CO)[C@@H](O)[C@H](O)[C@H]3N)O[C@@H]2CO)[C@H](N)[C@@H](O)[C@@H]1O` [PAROMOMYCIN], for which the inhibition in vivo at 50 mg/kg in the series on Leishmania donovani [3] came to 46%. For the same compound, the “growth inhibition (GI)” value in the series with Leishmania donovani [4] is “inactive”. For the same compound, in [5], the “Ratio CC50/IC50” value was 2. Further, the CC50 at 72 h in series [6] stood at 86.6 µM. The IC50 in the series with Leishmania donovani [7] worked out at 40.3 µM.
As to `COc1cc(/C=C/C(=O)/C=C(\Nc2ccc(Cl)cc2)SC)cc(OC)c1OC`, in the series with Leishmania donovani [3], the inhibition in vivo at 50 mg/kg came out at 21%. Besides, the inhibition of growth at 25 µM in the series with Leishmania donovani [4] was found to be 98.7%. Besides, the “Ratio CC50/IC50” value in series [5] was found to be 36. In series [6], the CC50 at 72 h is 57.9 µM. Also, in the series with Leishmania donovani [7], the IC50 stood at 1.6 µM.
For Sodium stibogluconate, the inhibition in the series on Leishmania donovani [3] amounted to 89%. Further, the “growth inhibition (GI)” value with Leishmania donovani [4] is “inactive”. The Ratio CC50/IC50 with Vero was found to be 7.
In the case of `COc1cc(/C=C/C(=O)/C=C(\NC2CCCCC2)SC)cc(OC)c1OC`, the inhibition of growth at 25 µM in the series with Leishmania donovani [4] is 98.9%. Moreover, the “Ratio CC50/IC50” value in series [5] is 7. In addition, in [6], the CC50 at 72 h stood at 22.7 µM. In addition, the IC50 with Leishmania donovani [7] worked out at 3.5 µM.
